# IMP-1 inh – IMP-1 metallo-beta-lactamase inhibitors, primary screen, biochemical, epi-absorbance readout, Pseudomonas aeruginosa enzyme; purified IMP-1, nitrocefin hydrolysis, epi-absorbance fluorescence; inhibition, % at 5.6 µM; metallo-beta-lactamase IMP-1 (Pseudomonas aeruginosa); 290,000 compounds, 0.45% hits;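 active = inhibition above the mean plus 3 SD of all compounds in the same screening run, cut at about 4.5% in these data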;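 note: 0% = IMP-1 with DMSO and 100% = DMSO wells lacking enzyme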
#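 System: Purified recombinant IMP-1 metallo-beta-lactamase enzyme | Measured by: Fluorescence quenching readout, ex 480/em 530 nm | Replication: Singlicate | Incubation: 15 min preincubation plus 25 min reaction at 25 °C | Evaluation: Percent inhibition from optical density relative to buffer-blank wells | Benchmarks: DMSO with and without IMP-1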
# CRFBP-R2 agonist – agonists of CRF-BP/CRF-R2 complex, primary screen, cell-based, HEK293, calcium dye fluorescence, uHTS. CRF-binding protein / CRF receptor 2 complex (human). calcium dye fluorescence (FLIPR); percent of saturating CRF peptide response. activation, % at 13.2 µM. 350,000 compounds, 0.46% hits;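 active = activation of at least 50%, plus an integration ratio under a set limit after plate pattern correction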;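 note: plate controls were neutral control wells without compound for no effect and CRF at EC100 for full effect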
# TRPML3 agonist – human TRPML3 channel agonists, primary screen, cell-based, HEK293 TRPML3-YFP, Fluo-8 calcium fluorescence, 3 µM. Mucolipin-3 (Homo sapiens), Q8TDD5. 100% = the carbachol control signal. activation, % at 3 µM. 220,000 compounds, 0.29% hits. AID 1448, 2008;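 active = activation above its plate's cutoff, the mean activation of the plate's test wells plus 3 SD, cut at about 12% in these data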;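 note: 0% = DMSO only wells and 100% = carbachol wells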
# Target sequence (Q8TDD5 whole entry, looked up): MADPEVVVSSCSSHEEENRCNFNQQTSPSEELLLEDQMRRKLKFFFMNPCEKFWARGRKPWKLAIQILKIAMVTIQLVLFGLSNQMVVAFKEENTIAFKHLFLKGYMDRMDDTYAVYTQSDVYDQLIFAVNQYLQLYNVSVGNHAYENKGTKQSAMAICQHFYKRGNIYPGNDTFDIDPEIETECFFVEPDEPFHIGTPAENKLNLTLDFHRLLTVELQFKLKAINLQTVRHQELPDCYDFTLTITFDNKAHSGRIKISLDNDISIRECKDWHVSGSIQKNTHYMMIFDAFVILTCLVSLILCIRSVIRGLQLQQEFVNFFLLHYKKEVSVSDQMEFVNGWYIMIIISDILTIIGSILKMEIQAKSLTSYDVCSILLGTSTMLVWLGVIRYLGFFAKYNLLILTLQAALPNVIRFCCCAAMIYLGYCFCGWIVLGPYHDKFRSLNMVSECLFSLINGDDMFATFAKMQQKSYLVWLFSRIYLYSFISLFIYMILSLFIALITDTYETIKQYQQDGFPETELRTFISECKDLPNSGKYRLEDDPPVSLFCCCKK
#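 Test system – HEK293 line with stable expression of human TRPML3-YFP channel · Control set – carbachol 87 µM final as high control (100%), DMSO as low control (0%) · Signal – Fluo-8 calcium dye fluorescence, ex 470-495, em 515-575 nm · Incubation – 1-h 37 °C dye load, 5-s basal, 120-s post-compound reads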
# TRPN1 ag – zebrafish TRPN1 channel agonists, primary screen, cell-based, HEK293, calcium fluorescence; HEK293 zebrafish TRPN1-YFP, Fluo-8 calcium fluorescence; 100% = response to 87 µM carbachol; activation, % at 3 µM; 220,000 compounds, 0.18% hits; AID 1424, 2008;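 active = activation above its plate's cutoff, the mean activation of test wells on that plate plus 3 SD, cut at about 19% in these data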;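 note: 0% = DMSO alone and 100% = 87 µM carbachol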
#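 System: zebrafish TRPN1-YFP in HEK293 cells / Dosing: 3 µM single point / Timing: dye loading 1 h at 37 °C, then 30 min room temperature / Signal: Fluo-8 calcium fluorescence, excitation 470-495 nm, emission 515-575 nm / Read-out basis: percent activation from peak over basal fluorescence ratio, control-normalized / Control set: high carbachol 87 µM, low DMSO alone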
# VIM-2 inh – VIM-2 metallo-beta-lactamase inhibitors, primary screen, biochemical, epi-absorbance readout, Pseudomonas aeruginosa enzyme. purified VIM-2, nitrocefin hydrolysis, epi-absorbance fluorescence. inhibition, % at 5.6 µM. 290,000 compounds, 0.89% hits. AID 1527, 2009;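 active = inhibition above the mean of all tested compounds plus 3 SD, cutoff set per screening run, cut at about 7.5% in these data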;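 note: red hydrolysis product quenches plate fluorescence so inhibitors raise well fluorescence; 0% = enzyme with DMSO and 100% = DMSO without enzyme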
# CRFBP-R2 block – antagonists of CRF-BP/CRF-R2 complex, primary screen, cell-based, HEK293, calcium dye fluorescence, uHTS | CRF-induced calcium fluorescence | inhibition, % at 11.8 µM | 350,000 compounds, 0.59% hits;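 active = inhibition of the ligand-induced calcium signal above about 50% at the single tested concentration, limit read from the data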
# An asterisk follows results filed as active; . = no result shown; ! = a repeat was not active. Hits are enriched below; roughly 2.1% of the tested compounds scored in any of these assays.
SMILES,IMP-1 inh,CRFBP-R2 agonist,TRPML3 agonist,TRPN1 ag,VIM-2 inh,CRFBP-R2 block
COc1cc(/C=C2\SC(=O)N(c3ccccc3Cl)C2=O)cc([N+](=O)[O-])c1O,-3,-1,-1,0,-3,88*
Cc1ccc2nc(NC(=O)CSc3nc(=O)n(CCN(C)C)c4c3CCCC4)sc2c1,.,1,.,.,.,-6
Cn1c(CCC(=O)Nc2cc(S(C)(=O)=O)ccc2Cl)nc2cc(S(=O)(=O)N3CCOCC3)ccc21,.,2,.,.,.,-17
N#Cc1nc(-c2cccc(Cl)c2)oc1N1CCC(C(N)=O)CC1,-1,-2,.,.,3,-5
CCOC(=O)C1=C(C)NC(SCC(=O)OC)=C(C#N)C1c1ccc(C(=O)OC)cc1 (centres undefined),-3,-1,-1,1,-3,55*!
CCOc1ccc(OCCCN(C)C)cc1,-2,1,1,0,-5,16
CCN1C(=O)c2cccc3c(S(=O)(=O)Nc4ccc(O)c(C(=O)O)c4)ccc1c23,-3,-1,.,.,8.2*,3
Cc1sc2ncnc(NCC(c3ccco3)N3CCCC3)c2c1C (centres undefined),-1,-1,-1,-1,11*,-3
COC(CNC(=O)C1CCC(CNS(=O)(=O)c2c(C)cc(C)cc2C)CC1)OC (centres undefined),-2,-2,.,.,-3,10
COc1cc(OC)cc(C(=O)c2c(C)c(C#N)c3ccccn23)c1,-2,4,.,.,7.8*,1
CCOc1nc(Nc2ccc(OC)c(Cl)c2)nc(OCC)n1,-4,-2,0,1,10*,7
CSc1nnc(-c2cc[n+](C)cc2)n1CCO,4.9*,-3,0,2,-4,3
O=c1c2[nH]c3ccc(F)cc3c2ncn1CCCn1ccnc1,0,0,0,2,8.0*,-4
CCN(C(=O)CSc1nnc(CNc2cccc(OC)c2)n1C1CCCCC1)C1CCS(=O)(=O)C1 (centres undefined),-2,0,.,.,-2,1
O=C(CCN1C(=O)/C(=C\c2ccco2)SC1=S)Nc1ccc(C(=O)O)c(O)c1,8.0*,-1,.,.,-1,0
Cc1ccc(Oc2ncccc2/C=N/OCc2ccc(Cl)c(Cl)c2)cc1,4.7*,2,1,1,0,-8
Cc1ccc(CNC(=O)CCCc2cn(C)c3ccccc23)cc1,-1,0,.,.,-2,9
Cc1ccc(NC(=O)Cc2ccc(-c3ccccc3)cc2)nc1,12*,2,.,.,0,-6
Cn1nnnc1SCc1ccc(CSc2nnnn2C)cc1,-1,0,1,2,-3,24
COC(=O)C1=C(C(=O)OC)C2C(C)=CC(C)=CN2C(C(=O)OC)=C1C(=O)OC (centres undefined),-4,1,1,0,-3,-17
Cc1cc(=O)oc2cc(OCC(O)Cn3ccnc3)ccc12 (centres undefined),-2,-1,.,.,10*,2
CCOc1cc(/C=C(/C#N)C(=O)Nc2ccc(O)cc2)cc(Br)c1O,-1,96*,2,4,1,-81
C=C[C@@H]1c2cccc(C)c2N(S(=O)(=O)c2ccc(C)cc2)[C@H](c2ccc(OC(C)=O)cc2)C1(C#N)C#N,.,2,.,.,.,5
COc1ccc(C(C(=O)NC2CCCCC2)N(C(=O)c2sc(C)nc2C)c2ccc(OC)cc2)cc1 (centres undefined),-1,-2,1,-1,-2,64*
CN(CC(=O)Nc1cccc(Cl)c1)S(=O)(=O)/C=C/c1ccccc1,.,-1,.,.,.,14
O=C(CNC(=O)c1ccccc1)OC(C(=O)O)c1ccc(F)cc1 (centres undefined),.,2,.,.,.,2
O=C(CCC(=O)N1CCOc2ccc(Cl)cc21)NCc1ccccc1,1,243*,.,.,0,-85
O=C1/C(=C/c2ccco2)SC(=S)N1CC1CCCO1 (centres undefined),5.4*,1,2,-1,0,6
O=C(c1ccco1)N1CCN(c2ncnc3c2oc2ccccc23)CC1,-3,1,0,1,10.0*,-3

# Bioassay records (PubChem BioAssay)
